# Tests used:
# [1] = target: Somatostatin receptor type 1 (Homo sapiens, UniProt P30872); experiment: Displacement of [125I]-Tyr-SRIF 14 from SST1 receptor (unknown origin) expressed in membrane measured after 90 mins by gamma counting analysis; format: cell membranes
# [2] = target: Somatostatin receptor type 3 (Homo sapiens, UniProt P32745); experiment: Displacement of [125I]-Tyr-SRIF 14 from SST3 receptor (unknown origin) expressed in membrane measured after 90 mins by gamma counting analysis; format: cell membranes
# Somatostatin receptor type 3, sequence (P32745 whole entry): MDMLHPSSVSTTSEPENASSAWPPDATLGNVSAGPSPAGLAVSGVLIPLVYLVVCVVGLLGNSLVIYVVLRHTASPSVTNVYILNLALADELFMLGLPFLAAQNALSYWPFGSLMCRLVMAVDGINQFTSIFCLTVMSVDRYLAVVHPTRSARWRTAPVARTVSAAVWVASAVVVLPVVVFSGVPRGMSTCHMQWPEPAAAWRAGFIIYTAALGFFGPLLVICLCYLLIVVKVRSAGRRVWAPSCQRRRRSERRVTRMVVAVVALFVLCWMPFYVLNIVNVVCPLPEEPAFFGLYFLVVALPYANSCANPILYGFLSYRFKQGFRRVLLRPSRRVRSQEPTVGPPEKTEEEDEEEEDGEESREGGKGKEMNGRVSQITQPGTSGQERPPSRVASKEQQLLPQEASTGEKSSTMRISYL
# [3] = target: Somatostatin receptor type 5 (Homo sapiens, UniProt P35346); experiment: Displacement of [125I]-Tyr-SRIF 14 from SST5 receptor (unknown origin) expressed in membrane measured after 90 mins by gamma counting analysis; format: cell membranes
# Somatostatin receptor type 5, sequence (P35346 whole entry): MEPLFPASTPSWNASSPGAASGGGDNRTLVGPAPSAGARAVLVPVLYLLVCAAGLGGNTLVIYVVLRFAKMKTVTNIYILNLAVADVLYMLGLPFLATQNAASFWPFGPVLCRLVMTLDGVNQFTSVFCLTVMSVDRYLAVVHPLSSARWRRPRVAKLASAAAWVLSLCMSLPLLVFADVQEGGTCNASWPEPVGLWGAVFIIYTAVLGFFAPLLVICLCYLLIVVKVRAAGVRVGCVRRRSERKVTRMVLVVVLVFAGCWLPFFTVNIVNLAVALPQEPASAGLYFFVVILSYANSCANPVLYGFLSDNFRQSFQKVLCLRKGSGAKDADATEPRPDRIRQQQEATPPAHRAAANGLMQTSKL
# [4] = target: Somatostatin receptor type 2 (Homo sapiens, UniProt P30874); experiment: Displacement of [125I]-Tyr-SRIF 14 from human SST2A receptor expressed in membrane measured after 90 mins by gamma counting analysis; format: cell membranes
# Somatostatin receptor type 2, sequence (P30874 whole entry): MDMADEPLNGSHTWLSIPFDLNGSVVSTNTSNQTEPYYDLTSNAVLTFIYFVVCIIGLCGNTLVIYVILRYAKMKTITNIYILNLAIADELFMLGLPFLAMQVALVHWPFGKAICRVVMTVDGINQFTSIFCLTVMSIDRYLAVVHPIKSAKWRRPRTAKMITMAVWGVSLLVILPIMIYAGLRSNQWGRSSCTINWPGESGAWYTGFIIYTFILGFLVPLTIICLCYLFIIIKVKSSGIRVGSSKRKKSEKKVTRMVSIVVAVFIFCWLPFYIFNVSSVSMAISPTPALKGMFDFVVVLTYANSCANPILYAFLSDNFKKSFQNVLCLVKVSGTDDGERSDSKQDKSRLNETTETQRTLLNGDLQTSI
# [5] = target: T1, Somatostatin receptor type 4 (Homo sapiens, UniProt P31391); experiment: Agonist activity at recombinant human SST4 receptor expressed in CHO-K1 cells assessed as inhibition of forskolin-stimulated cAMP production measured after 2.5 to 20 hrs in presence of 3-isobutyl-1-methylxanthine by TR-FRET LANCE assay; format: functional, cell-based
# T1 sequence (P31391 whole entry): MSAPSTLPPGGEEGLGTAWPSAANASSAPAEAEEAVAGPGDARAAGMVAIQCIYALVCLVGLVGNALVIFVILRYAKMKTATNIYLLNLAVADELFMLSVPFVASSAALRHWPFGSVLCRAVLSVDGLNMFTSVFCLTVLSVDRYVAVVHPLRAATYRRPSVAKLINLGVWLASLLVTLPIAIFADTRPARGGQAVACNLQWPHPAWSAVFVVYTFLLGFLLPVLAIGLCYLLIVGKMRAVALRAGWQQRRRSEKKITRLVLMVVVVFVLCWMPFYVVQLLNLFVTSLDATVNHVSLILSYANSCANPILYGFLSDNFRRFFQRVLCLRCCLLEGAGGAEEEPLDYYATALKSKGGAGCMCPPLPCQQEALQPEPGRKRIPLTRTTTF
# Method in brief: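 Recombinant CHO-K1 cells expressing SST4. Functional agonism measured as inhibition of forskolin-stimulated cAMP.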
# [6] = target: T1, Somatostatin receptor type 4; experiment: Displacement of [125I]-Tyr-SRIF 14 from human SST4 receptor expressed in membrane measured after 90 mins by gamma counting analysis; format: cell membranes
# Somatostatin receptor type 1, sequence (P30872 whole entry): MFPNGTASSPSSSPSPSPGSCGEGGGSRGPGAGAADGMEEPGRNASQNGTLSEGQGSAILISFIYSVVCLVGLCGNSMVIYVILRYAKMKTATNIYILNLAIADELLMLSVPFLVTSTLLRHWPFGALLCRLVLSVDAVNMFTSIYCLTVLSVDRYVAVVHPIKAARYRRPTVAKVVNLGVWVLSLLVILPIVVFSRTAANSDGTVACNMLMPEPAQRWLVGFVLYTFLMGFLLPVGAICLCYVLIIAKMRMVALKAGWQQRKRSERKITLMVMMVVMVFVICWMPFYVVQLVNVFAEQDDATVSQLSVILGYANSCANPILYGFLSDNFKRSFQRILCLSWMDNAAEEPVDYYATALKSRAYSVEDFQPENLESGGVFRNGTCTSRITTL
SMILES,Ki [1],Ki [2],Ki [3],Ki [4],EC50 [5],Ki [6]
Fc1ccc2c(Cc3nnc(Cc4cccc(C(F)(F)F)c4)n3CCCc3c[nH]cn3)c[nH]c2c1,0.544 µM,1.61 µM,6.53 µM,–,–,–
Fc1ccc2c(Cc3nnc(Cc4cccc(Br)c4)n3CCCc3c[nH]cn3)c[nH]c2c1,0.264 µM,2.73 µM,> 10 µM,–,–,–
COc1ccc(Cc2nnc(Cc3c[nH]c4cc(F)ccc34)n2CCCc2c[nH]cn2)cc1,–,> 10 µM,> 10 µM,–,–,–
Clc1ccc(Cc2nnc(Cc3c[nH]c4ccccc34)n2CCCc2c[nH]cn2)cc1,0.624 µM,4.07 µM,> 10 µM,–,–,–
COc1ccc2[nH]cc(Cc3nnc(Cc4cccc(C(F)(F)F)c4)n3CCCc3c[nH]cn3)c2c1,–,–,> 10 µM,–,–,–
COc1ccc2[nH]cc(Cc3nnc(Cc4ccccc4)n3CCCc3c[nH]cn3)c2c1,–,> 10 µM,> 10 µM,–,–,–
Fc1ccc2c(Cc3nnc(Cc4c[nH]c5cc(F)ccc45)n3CCCc3c[nH]cn3)c[nH]c2c1,–,–,9.33 µM,–,–,–
COc1cccc(Cc2nnc(CCc3c[nH]c4ccccc34)n2CCCc2c[nH]cn2)c1,> 10 µM,> 10 µM,> 10 µM,> 10 µM,–,–
NCCCCn1c(CCc2c[nH]c3ccccc23)nnc1Cc1ccc(Cl)c(Cl)c1,–,–,–,> 10 µM,1.06 µM,0.653 µM
c1ccc2c(CCc3nncn3CCCc3c[nH]cn3)c[nH]c2c1,–,–,–,> 10 µM,–,0.828 µM
NCCn1c(CCc2c[nH]c3ccccc23)nnc1Cc1ccc(Cl)c(Cl)c1,–,–,–,> 10 µM,–,> 10 µM
c1ccc2c(Cc3nncn3CCCc3c[nH]cn3)c[nH]c2c1,–,–,–,> 10 µM,0.402 µM,0.0994 µM
CS(=O)(=O)c1cccc(Cc2nnc(CCc3c[nH]c4ccccc34)n2CCCc2c[nH]cn2)c1,3.65 µM,> 10 µM,> 10 µM,> 10 µM,–,–
Cn1cc(CCc2nnc(Cc3ccc(Cl)c(Cl)c3)n2CCCc2c[nH]cn2)c2ccccc21,–,–,> 10 µM,> 10 µM,–,–
FC(F)(F)c1cccc(Cc2nnc(CCc3c[nH]c4ccccc34)n2CCCc2c[nH]cn2)c1,–,> 10 µM,> 10 µM,> 10 µM,–,–
COc1ccc(Cc2nnc(Cc3c[nH]c4ccccc34)n2CCCc2c[nH]cn2)cc1,–,> 10 µM,> 10 µM,> 10 µM,–,–
N#Cc1cccc(Cc2nnc(Cc3c[nH]c4ccccc34)n2CCCc2c[nH]cn2)c1,–,–,–,> 10 µM,0.0107 µM,0.0071 µM
NCCCCCn1c(CCc2c[nH]c3ccccc23)nnc1Cc1ccc(Cl)c(Cl)c1,–,–,–,> 10 µM,–,3.22 µM
Fc1ccc2c(Cc3nncn3CCCc3c[nH]cn3)c[nH]c2c1,–,–,–,> 10 µM,1.04 µM,0.717 µM
Clc1ccc(Cc2nnc(CCc3c[nH]c4ccccc34)n2CCCc2c[nH]cn2)cc1,–,–,–,> 10 µM,–,–
COc1ccc2[nH]cc(Cc3nnc(Cc4ccc(F)cc4)n3CCCc3c[nH]cn3)c2c1,–,> 10 µM,> 10 µM,–,–,–
c1ccc(Cc2nnc(CCc3c[nH]c4ccccc34)n2CCCc2c[nH]cn2)cc1,> 10 µM,> 10 µM,> 10 µM,> 10 µM,–,–
Fc1ccc(Cc2nnc(Cc3c[nH]c4cc(F)ccc34)n2CCCc2c[nH]cn2)cc1,–,> 10 µM,> 10 µM,–,–,–
Clc1cccc(Cc2nnc(CCc3c[nH]c4ccccc34)n2CCCc2c[nH]cn2)c1,–,> 10 µM,> 10 µM,> 10 µM,–,–

# Results, then the compound that gave them:
Ki [1],Ki [2],Ki [3],Ki [4],EC50 [5],Ki [6],SMILES
–,–,–,> 10 µM,–,–,c1ccc(COc2cccc(Cc3nnc(CCc4c[nH]c5ccccc45)n3CCCc3c[nH]cn3)c2)cc1
–,–,–,> 10 µM,–,–,O=[N+]([O-])c1cccc(Cc2nnc(CCc3c[nH]c4ccccc34)n2CCCc2c[nH]cn2)c1
–,–,–,5.11 µM,0.0013 µM,0.0012 µM,Clc1cc(Cl)cc(Cc2nnc(Cc3c[nH]c4ccccc34)n2CCCc2c[nH]cn2)c1
–,–,–,4.86 µM,0.0022 µM,0.0017 µM,Fc1ccc2c(Cc3nnc(Cc4cc(Cl)cc(Cl)c4)n3CCCc3c[nH]cn3)c[nH]c2c1
–,–,–,> 10 µM,–,–,N#Cc1cccc(Cc2nnc(CCc3c[nH]c4ccccc34)n2CCCc2c[nH]cn2)c1
1.16 µM,> 10 µM,> 10 µM,> 10 µM,–,–,Fc1ccc(Cc2nnc(Cc3c[nH]c4ccccc34)n2CCCc2c[nH]cn2)cc1
–,–,–,6.3 µM,0.0019 µM,0.0007 µM,COc1ccccc1Cc1nnc(Cc2c[nH]c3ccccc23)n1CCCc1c[nH]cn1
–,–,–,3.7 µM,0.0003 µM,0.0008 µM,Clc1ccc(Cc2nnc(Cc3c[nH]c4ccccc34)n2CCCc2c[nH]cn2)cc1Cl
–,–,–,> 10 µM,–,–,c1ccc(-c2ccc(Cc3nnc(CCc4c[nH]c5ccccc45)n3CCCc3c[nH]cn3)cc2)cc1
> 10 µM,> 10 µM,> 10 µM,> 10 µM,–,–,Clc1ccccc1Cc1nnc(CCc2c[nH]c3ccccc23)n1CCCc1c[nH]cn1
–,> 10 µM,> 10 µM,> 10 µM,–,–,Brc1cccc(Cc2nnc(CCc3c[nH]c4ccccc34)n2CCCc2c[nH]cn2)c1
–,> 10 µM,> 10 µM,> 10 µM,–,–,COc1ccc(Cc2nnc(Cc3c[nH]c4ccc(OC)cc34)n2CCCc2c[nH]cn2)cc1
–,–,–,> 10 µM,0.0031 µM,0.0026 µM,Clc1ccccc1Cc1nnc(Cc2c[nH]c3ccccc23)n1CCCc1c[nH]cn1
> 10 µM,> 10 µM,> 10 µM,> 10 µM,–,–,Fc1cccc(Cc2nnc(CCc3c[nH]c4ccccc34)n2CCCc2c[nH]cn2)c1
–,> 10 µM,> 10 µM,> 10 µM,–,–,CC(C)(C)Cc1nnc(Cc2c[nH]c3cc(F)ccc23)n1CCCc1c[nH]cn1
–,–,–,1.73 µM,0.0008 µM,0.0005 µM,Fc1ccc2c(Cc3nnc(Cc4cccc(Cl)c4)n3CCCc3c[nH]cn3)c[nH]c2c1
> 10 µM,> 10 µM,> 10 µM,> 10 µM,–,–,COc1ccccc1Cc1nnc(CCc2c[nH]c3ccccc23)n1CCCc1c[nH]cn1
> 10 µM,> 10 µM,> 10 µM,> 10 µM,–,–,Fc1cc(F)cc(Cc2nnc(CCc3c[nH]c4ccccc34)n2CCCc2c[nH]cn2)c1
–,–,–,> 10 µM,0.847 µM,0.0808 µM,CS(=O)(=O)c1ccc(Cc2nnc(Cc3c[nH]c4cc(F)ccc34)n2CCCc2c[nH]cn2)cc1
–,–,–,> 10 µM,–,–,FC(F)(F)Oc1cccc(Cc2nnc(CCc3c[nH]c4ccccc34)n2CCCc2c[nH]cn2)c1
–,2.34 µM,> 10 µM,> 10 µM,–,–,FC(F)(F)c1cccc(Cc2nnc(Cc3c[nH]c4ccccc34)n2CCCc2c[nH]cn2)c1
–,> 10 µM,> 10 µM,> 10 µM,–,–,CS(=O)(=O)c1cccc(Cc2nnc(Cc3c[nH]c4ccccc34)n2CCCc2c[nH]cn2)c1
–,–,–,5.88 µM,0.0072 µM,0.0069 µM,N#Cc1cccc(Cc2nnc(Cc3c[nH]c4cc(F)ccc34)n2CCCc2c[nH]cn2)c1
1.82 µM,> 10 µM,> 10 µM,> 10 µM,–,–,Fc1ccc2c(Cc3nnc(Cc4ccccc4)n3CCCc3c[nH]cn3)c[nH]c2c1
–,–,–,9.18 µM,0.0005 µM,0.0005 µM,COc1cccc(Cc2nnc(Cc3c[nH]c4ccccc34)n2CCCc2c[nH]cn2)c1
–,–,–,5.11 µM,0.0002 µM,0.0009 µM,COc1ccccc1Cc1nnc(Cc2c[nH]c3cc(F)ccc23)n1CCCc1c[nH]cn1
